Screens deposited in PubChem BioAssay by Broad Institute.
Statin myotox sup: suppressors of simvastatin-induced myotoxicity in C2C12 myotubes; 330,000 tested, 0.78% active; AID 602340; ATP luminescence, 48 h; scaled: DMSO 0, geranylgeraniol control 100; rescue of ATP level, % at 7.49 µM;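 active = mean ATP rescue above about 67%, or every replicate alone reaching that limit, limit read from the data, passing the limit was not always enough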;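 also: myotubes were challenged with 10 µM simvastatin during compound exposure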
E-selectin induc: E-selectin induction on HUVECs; P16581; HUVEC E-selectin immunofluorescence imaging; normalized: neutral wells 0, TNF-alpha wells 100; activation, % at 7.58 µM; 260,000 tested, 0.37% active; AID 686992;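 active = mean E-selectin-positive cell signal at least 10% of the positive control, reached in at least 60% of replicates, without over 20% cell loss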
Target sequence (P16581 whole entry, looked up): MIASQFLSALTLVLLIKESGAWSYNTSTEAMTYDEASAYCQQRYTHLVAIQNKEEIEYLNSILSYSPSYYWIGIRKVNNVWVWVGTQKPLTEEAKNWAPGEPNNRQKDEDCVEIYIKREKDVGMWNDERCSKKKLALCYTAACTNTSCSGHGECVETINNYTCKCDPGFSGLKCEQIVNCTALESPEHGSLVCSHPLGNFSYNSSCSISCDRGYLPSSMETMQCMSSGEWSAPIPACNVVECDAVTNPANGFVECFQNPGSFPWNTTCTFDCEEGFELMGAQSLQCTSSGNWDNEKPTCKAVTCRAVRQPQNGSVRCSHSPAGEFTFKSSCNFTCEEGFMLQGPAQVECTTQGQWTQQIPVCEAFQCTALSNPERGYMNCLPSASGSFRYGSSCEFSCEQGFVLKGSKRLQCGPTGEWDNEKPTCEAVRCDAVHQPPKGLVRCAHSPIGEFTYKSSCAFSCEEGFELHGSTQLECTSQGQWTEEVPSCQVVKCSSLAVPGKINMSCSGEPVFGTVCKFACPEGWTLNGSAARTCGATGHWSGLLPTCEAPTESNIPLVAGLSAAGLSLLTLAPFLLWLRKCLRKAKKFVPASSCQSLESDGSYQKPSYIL
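Test system: HUVEC; input: 3,000 HUVEC/well; measured by: immunofluorescence imaging; read-out: % PE-positive cells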
DENV2 CPE: DENV2-induced cell death inhibition. DENV2-infected cells, cytopathic effect rescue, plate reader. CPE inhibition, % at 9.99 µM. 350,000 tested, 1.7% active. AID 651640; in the data active = CPE inhibition above about 20%, passing the limit was not always enough; tested in BHK-21 cells;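 also: 0% = median of neutral control wells and 100% = median of positive control wells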
Starred values were filed as active, the others as inactive; ? = inconclusive; . = not tested or not shown; + = active, no number; ! = a repeat was not active. Sampled rows, rich in hits. Any-hit rate of the full collection: about 2.2%.

SMILES	Statin myotox sup	E-selectin induc	DENV2 CPE
COc1ccc(C(=O)Cn2c(NCCCO)nc3ccccc32)cc1	-2	0	?
O=C(COc1ncnc2sccc12)NC1CCS(=O)(=O)C1 (configuration not stated)	.	0	28*
Cc1ccc2c(c1)N(S(=O)(=O)c1ccc(F)cc1)C(C(C)(C)C)CO2 (configuration not stated)	-1	-1	.
C[C@@H]1CCCCO[C@H](CN(C)C)[C@@H](C)CN([C@H](C)CO)C(=O)c2cc(NS(=O)(=O)c3ccc(Cl)cc3)ccc2O1	-2	0	7
O=C(C[C@H]1CC[C@@H]2[C@H](COC[C@@H](O)CN2Cc2cccc(Cl)c2)O1)N1CCCCC1	39	0	0
Cc1ccc2c(c1)c1c(n2CC(O)CNC2CCCC2)CCCC1 (configuration not stated)	-8	.	27*
Cc1cccc(NC(=O)C2CCN(S(=O)(=O)c3cccc4nsnc34)CC2)n1	14	.	.
NC(=S)N=Nc1c(O)n(Cc2ccccc2)c2ccccc12	.	.	63*
O=C(Nc1ccc(F)cc1)N[C@@H]1CC[C@@H](CCn2cc(C3(O)CCCC3)nn2)O[C@@H]1CO	2	1	.
O=C(C[C@H]1CC[C@H](NC(=O)Nc2ccc3c(c2)OCO3)[C@@H](CO)O1)NCc1ccc2c(c1)OCO2	-1	0	17
COCC(=O)N1[C@H](CO)[C@@H](c2ccccc2)C12CN(C(=O)Nc1ccccc1F)C2	.	0	18
COc1cc(NC(=O)COC(=O)CO/N=C(\C)c2ccc3c(c2)OCO3)cc(OC)c1	-2	-3	-3
Cc1ccccc1CN(C)C[C@@H]1OCc2cn(nn2)CCCC(=O)N([C@H](C)CO)C[C@@H]1C	4	0	-2
CS(=O)(=O)c1cccc(-c2nnc(NC(=O)c3ccc(S(=O)(=O)N4CCCC4)cc3)o2)c1	7	0	61*
C[C@H](CO)N1C[C@H](C)[C@H](CN(C)C(=O)Nc2ccccc2F)Oc2cc(-c3ccc(F)cc3)ccc2S1(=O)=O	-59	0	26*
C[C@@H]1CCCCO[C@H](CN(C)C(=O)Cc2ccccc2)[C@@H](C)CN([C@@H](C)CO)C(=O)c2cc(NS(=O)(=O)c3cccs3)ccc2O1	.	0	-9
COc1ccc(S(=O)(=O)N(C)C[C@H]2Oc3ccc(NC(=O)NC4CCCCC4)cc3C(=O)N([C@@H](C)CO)C[C@@H]2C)cc1	-118	0	3
CC(C)c1cc(C(=O)Nc2ccc3c(c2)OCO3)no1	83*	1	-10
C[C@@H]1CCCCO[C@@H](CN(C)C(=O)Nc2ccc(C(F)(F)F)cc2)[C@H](C)CN([C@@H](C)CO)C(=O)c2cc(NC(=O)Nc3ccc4c(c3)OCO4)ccc2O1	-11	0	-3
Cc1cccc(S(=O)(=O)N2CCCCN3[C@@H](CO)[C@@H](c4ccc(-c5ccncc5)cc4)[C@@H]3C2)c1	18	1	5
Cc1ccccc1S(=O)(=O)N1CC[C@@H]2[C@@H](CO)N(C)c3ccc(Br)cc3[C@@H]21	18	-1	-14
O=C(C[C@H]1C[C@@H]2c3cc(NC(=O)Nc4ccccc4)ccc3O[C@@H]2[C@H](CO)O1)NCc1cccnc1	3	0	-1
COc1ccc(NC(=O)c2cc3ccccc3cc2O)cc1	1	.	46*
COc1ccc(-c2ccc3c(c2)[C@@H]2C[C@H](N(C)C(=O)C(C)(C)C)[C@H]([C@H](C)O)C(=O)N2CC3)cc1	-1	0	129*
COc1ccc(-c2ccc3c(c2)O[C@@H](CN(C)C(C)=O)[C@@H](C)CN([C@H](C)CO)S3(=O)=O)cc1	12	0	-12
SMILES	Statin myotox sup	E-selectin induc	DENV2 CPE
CC(C)NC(=O)N1[C@@H](CO)[C@@H]2c3ccccc3N(C)C[C@@H]21	7	0	-11
CC(=O)N(C)C[C@@H]1Oc2cc(-c3ccncc3)ccc2S(=O)(=O)N([C@H](C)CO)C[C@@H]1C	-10	1	29*
CCCCN(CC)C(=O)Cn1ncc2c1-c1cc(C)ccc1OC2	4	0	2
CCC(=O)Nc1ccc2c(c1)C(=O)N(C)[C@H]1CC[C@@H](CC(=O)NC3Cc4ccccc4C3)O[C@H]1CO2	2	0	-2
O=C(C[C@@H]1C=C[C@H](NC(=O)C2CCC2)[C@@H](CO)O1)NCc1ccccc1Cl	-6	0	0
C[C@H]1CN([C@@H](C)CO)C(=O)c2cc(NS(=O)(=O)c3cccs3)ccc2O[C@@H]1CN(C)Cc1ccc2c(c1)OCO2	-24	1	5
COc1ccc(CN(CCC#N)C(=S)NC(=O)c2ccccc2)cc1	114*	.	.
Cc1cccc2c1CC(C)(C)N=C2C1=C(O)CCCC1=O	1	.	.
CN1c2ccc(-c3ccccc3)cc2[C@@H]2[C@@H](CCN2C(=O)Cc2ccccn2)[C@@H]1CO	40	-1	22*
COc1cccc(C(=O)Nc2ccc3c(c2)OC[C@H](C)N(CC2CC2)C[C@@H](C)[C@@H](OC)CN(C)C3=O)c1	3	0	7
C[C@@H]1CN([C@H](C)CO)C(=O)Cc2cc(NS(=O)(=O)c3cn(C)cn3)ccc2O[C@H]1CN(C)Cc1ccc(-c2ccccc2)cc1	?	0	7
CO[C@H]1CC[C@H]2CCN(C)C(=O)[C@H](C)[C@@H](OC)CN(C)C(=O)c3cccc(C#N)c3OC[C@@H]1O2	11	0	-3
C[C@H](c1ccccc1)N1C[C@@H](COCc2ccccc2)Oc2cccc(Oc3ccc(C(C)(C)C)cc3)c2S1(=O)=O	.	0	85*
CC=Cc1ccc2n(c1=O)C[C@H]1[C@H](CO)[C@@H](C(=O)NC3Cc4ccccc4C3)N(CC)[C@@H]21 (mixture of isomers)	-5	0	-2
COc1ccc(NC(=O)CN2CCc3ccccc3C2)cc1S(=O)(=O)N1CCOCC1	.	.	51*
CN(C[C@H]1[C@@H](c2ccccc2)[C@H](CO)N1C(=O)C1CCC1)C(=O)c1ccccn1	22	0	6
COc1ccc(Cc2nnc(Nc3ccccc3)s2)cc1Br	77*	1	5
CC(C)NC(=O)N(C)C[C@H]1Oc2cc(C#CC3CC3)ccc2S(=O)(=O)N([C@@H](C)CO)C[C@@H]1C	-3	0	13
C[C@@H]1CN([C@H](C)CO)C(=O)c2cc(NC(=O)Nc3ccc4c(c3)OCO4)ccc2O[C@H]1CN(C)Cc1ccc2c(c1)OCO2	-18	0	-2
CC(=O)c1c(C)[nH]c(C(=O)NNC(=O)c2ccc(C)cc2)c1C	2	0	-3
O=C(C[C@H]1C=C[C@@H](NC(=O)c2ccccc2)[C@H](CO)O1)NCCc1ccncc1	16	0	8
CC(=O)Nc1ccc(S(=O)(=O)NNc2cccc(C)c2)cc1	13	57*	-3
CCCn1c(C2CCCN2c2nc(C)cs2)nc2cc(Cl)c(Cl)cc21 (configuration not stated)	6	0	.
COc1cccc(S(=O)(=O)N(C)C[C@@H]2OCc3cnnn3CCCC(=O)N([C@@H](C)CO)C[C@@H]2C)c1	5	0	20*!
